Bioassay records as filed in PubChem.
In the library only some 3.7% were active in any assay of this set; here they are far more common.
KCNK3 block = human KCNK3 channel inhibitors, primary screen, CHO cells, FluxOR thallium flux, B-score; B-score at 10 µM; 0.84% of 340,000 active; FluxOR fluorescence; hits give low values; Potassium channel subfamily K member 3 (Homo sapiens), O14649;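 active means B-score under library mean minus 4 SD, starting fluorescence ratio at most library mean plus 5 SD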;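 further: more negative B-score means stronger inhibition of thallium flux through KCNK3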
KCNQ1 act = potentiators or activators of KCNQ1 channel, primary screen, cell-based, thallium flux, high-throughput | Potassium voltage-gated channel subfamily KQT member 1 (Homo sapiens), P51787 | CHO-K1 KCNQ1, thallium flux FluxOR fluorescence; hits give high values | B-score at 10 µM | 0.35% of 310,000 active | AID 2648, 2010;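 active means fluorescence ratio B-score, a plate-corrected score, at least three library SD, with initial intensity B-score within 5 SD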
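Assay system: CHO-K1 cells stably expressing KCNQ1. Medium: assay buffer for compound exposure, DMSO matched across wells. Timing: 37 °C overnight plating, 90-min dark dye load, 20-min compound pretreatment. Signal: kinetic FluxOR fluorescence, 10 s baseline plus 110 s post-stimulus.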
KCNQ1 block = inhibitors of human KCNQ1 channel, primary screen, cell-based, thallium flux, high-throughput. Potassium voltage-gated channel subfamily KQT member 1 (Homo sapiens), P51787. CHO-K1 KCNQ1, FluxOR thallium flux fluorescence; hits give high values. B-score at 10 µM. 1.3% of 310,000 active;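 active means compounds whose thallium flux B-score, printed positive for inhibition, exceeds three library SD while starting fluorescence stays within three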;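 further: channel opened by potassium depolarization with thallium stimulus after 20 min compound exposure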
hERG protect = hERG rescue from dofetilide block, primary screen, cell-based, CHO-hERG, FluxOR thallium flux, dofetilide IC70; dofetilide IC70 present; Voltage-gated inwardly rectifying potassium channel KCNH2 (Homo sapiens), Q12809; AID 1511, 2009; activation (rescue from dofetilide block), less the hit threshold, % at 10 µM; 0.51% of 310,000 active;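 active means activation above the mean of controls blocked by dofetilide plus 5 SD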;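 further: thallium influx through hERG after potassium depolarization seen as dye fluorescence rise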
Kir21 inh = inhibitors of mouse Kir2.1 inward-rectifier potassium channel; Inward rectifier potassium channel 2 (Mus musculus), P35561; HEK293-Kir2.1, FluxOR thallium flux fluorescence; hits give low values; B-score at 10 µM; 0.85% of 310,000 active;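 active means fluorescence ratio B-score at or below minus 3 SD of library scores, with starting-brightness B-score within 2 SD, cut at about -4.2 in these data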;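 further: channel flux triggered by added potassium and thallium sulfate stimulus; B-score of peak minus minimum fluorescence over baseline after thallium stimulus; more negative B-score means stronger Kir2.1 block with less thallium influx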
KCNK9 inh = KCNK9 potassium channel inhibitors, primary screen, HEK293 cells, thallium flux; 1.2% of 310,000 active; FluxOR thallium flux fluorescence; hits give low values; Potassium channel subfamily K member 9 (Homo sapiens), Q9NPC2; B-score at 10 µM;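 active means ratio B-score over 3 SD below the library mean, with starting fluorescence within 5 SD of its mean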;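 further: negative B-score means less thallium flux so channel inhibition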
Target sequence (Q9NPC2 whole entry, looked up): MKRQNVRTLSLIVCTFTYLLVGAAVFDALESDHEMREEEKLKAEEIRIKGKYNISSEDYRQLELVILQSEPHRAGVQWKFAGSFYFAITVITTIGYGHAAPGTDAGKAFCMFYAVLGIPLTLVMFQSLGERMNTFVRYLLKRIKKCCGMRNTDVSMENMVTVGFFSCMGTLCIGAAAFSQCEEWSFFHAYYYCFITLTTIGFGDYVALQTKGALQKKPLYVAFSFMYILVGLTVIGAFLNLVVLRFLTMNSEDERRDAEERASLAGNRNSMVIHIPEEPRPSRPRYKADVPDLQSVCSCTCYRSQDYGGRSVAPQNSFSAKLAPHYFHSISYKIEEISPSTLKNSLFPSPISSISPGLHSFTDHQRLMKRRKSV
KCNK9 inh conf = KCNK9 potassium channel inhibitors, confirmation, HEK293 cells, thallium flux, duplicate | 43% of 4,900 active | inhibition, % at 10 µM | FluxOR thallium flux fluorescence | shares compounds with KCNK9 inh;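 active means thallium signal inhibited by more than 5 SD of the compound-free buffer control wells, on both duplicate plates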;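 further: 0% = assay buffer control wells without compound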
Kir2-1 spec = mouse Kir2.1 channel inhibition, confirmation, selectivity assay for KCNK9 modulator project, cell-based, HEK293, thallium flux; shares compounds with KCNK9 inh; Kir2.1 cells, FluxOR thallium flux fluorescence; inhibition, % at 10 µM; 4% of 4,900 active; AID 492993, 2010;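 active means thallium signal drop more than 5 SD beyond the mean of the no-compound control wells, seen in both duplicate plates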;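 further: signal is fluorescence rise after thallium addition divided by baseline fluorescence; plate controls were assay buffer only for no effect and full block by chlorpromazine control for full effect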
KCNK9 uninduced = thallium flux in non-induced HEK293 cells, confirmation, counter-screen for KCNK9 inhibitor project, cell-based, second counter screen, non-induced KCNK9-HEK293; shares compounds with KCNK9 inh; FluxOR thallium flux; inhibition, % at 10 µM; 40% of 4,900 active;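 active means thallium signal drop beyond 5 SD of the untreated control mean, on both duplicate plates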;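 further: plate controls were buffer only IC0 wells for no effect and SID17386958 at its maximal inhibitory level for full effect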
KCNK3 inh conf = retest of human KCNK3 channel inhibitors, confirmation, CHO cells, FluxOR thallium flux, triplicate; ratio percent of control, % at 10 µM; shares compounds with KCNK3 block; FluxOR fluorescence; 0% buffer, 100% carvedilol maximal block; 99% of 2,400 active;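 active means ratio percent of control, averaged over triplicates, above buffer control mean plus 5 SD, cut at about 64% in these data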;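 further: ratio is the fluorescence rise from min to max over baseline after thallium stimulus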
KCNK3 noninduced = thallium flux inhibition in non-induced cells, primary screen, counter-screen for KCNK3 inhibitor project, cell-based, non-induced KCNK3 line, FluxOR thallium, triplicate; shares compounds with KCNK3 block; non-induced KCNK3 parental cells; hits give low values; thallium flux ratio (lower = more inhibition) at 10 µM; 40% of 2,400 active; AID 651747, 2012;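 active means thallium flux ratio, averaged over three wells, more than 5 SD below the buffer control mean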;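 further: host cells are CHO cells without KCNK3 induction; ratio is peak minus trough fluorescence over baseline then normalized to buffer controls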
* hit, by the source's call; i = inactive; . = no result given.

SMILES | KCNK3 block | KCNQ1 act | KCNQ1 block | hERG protect | Kir21 inh | KCNK9 inh | KCNK9 inh conf | Kir2-1 spec | KCNK9 uninduced | KCNK3 inh conf | KCNK3 noninduced
CC1CCC(C(C)C)C(OC(=O)COC(=O)c2cccn2C)C1 (stereo not drawn) | -8.8* | i | i | -21 | -1 | -13* | 59%* | i | 27%* | 108* | i
CN(CCOc1ccc(Cl)cc1)Cc1cccc(S(=O)(=O)N(C)C)c1 | -9.2* | i | i | -8 | -1 | -9.7* | 45%* | i | 52%* | 103* | i
COC(=O)C1=C(C)N=C2SC(C#N)=C(N)N2C1c1ccc(OC)cc1 (stereo not drawn) | -10* | i | i | -6 | -0.15 | -8.9* | 50%* | i | i | 112* | i
COc1ccc2[nH]c3c(=O)n4c(nc3c2c1)SCCC4 | i | i | i | 4 | -0.64 | i | . | . | . | . | .
Cc1ccc2c(CN(C)Cc3ccccc3)cc(=O)oc2c1C | -9.3* | i | i | -6 | -1.3 | i | i | i | i | 92* | i
O=C(O)c1ccc(N/N=C/c2ccc(OC(=O)c3cccc(Cl)c3)cc2)cc1 | i | i | i | -2 | 3.4 | i | . | . | . | . | .
Cc1ccc(COc2ccccc2-c2cc(C(=O)N/N=C/c3cccnc3)[nH]n2)cc1 | -12* | i | i | -15 | -1.7 | -19* | 64%* | i | 26%* | 118* | i
Cc1cccc(C(=O)NCC(=O)N2CCOCC2)c1 | i | i | i | -12 | -1.6 | i | . | . | . | . | .
N#CCC(=O)Nc1ccc(C(=O)OC(C(=O)Nc2cc(C(F)(F)F)ccc2Cl)c2ccccc2)cc1 (stereo not drawn) | i | i | i | -9 | 2.6 | i | . | . | . | . | .
CCOc1ccccc1CNS(=O)(=O)c1cc(-c2cc(C)no2)ccc1OC | i | i | i | -5 | -2.8 | i | . | . | . | . | .
COc1ccc(CSc2nc(C)cc(C)c2S(C)(=O)=O)cc1 | -11* | i | i | -4 | -3.6 | -11* | 40%* | i | 34%* | 111* | i
O=C(Nc1ccc2c(c1)OCCO2)c1cc2sccc2n1Cc1ccc(F)cc1 | -11* | i | i | -10 | -0.12 | -12* | 46%* | i | 30%* | 120* | 0.12*
CCCCCCCCCC[n+]1cccc2c3ccccc3ccc21 | i | i | i | -19 | -9.1* | -15* | 73%* | i | 36%* | 72* | i
COc1ccc(C)cc1NC(=O)c1nn(-c2ccccc2)cc1OC | i | i | i | -15 | 0.67 | -18* | 61%* | i | 31%* | 130* | 0.14*
Cc1ccccc1OCCC(=O)N1CCN(S(=O)(=O)c2ccc(Br)cc2)CC1 | i | . | . | . | . | . | . | . | . | . | .
Clc1ccc(/C=C\c2nccc3c2[nH]c2ccccc23)cc1 | i | i | i | -19 | 1.6 | i | . | . | . | . | .
Cc1ccc(O)c(C(=O)c2cnc3c(c2)COc2ccc(C)cc2-3)c1 | i | i | i | -1 | 0.86 | -13* | 72%* | i | 40%* | 113* | i
Cc1ccc(C(=O)C[n+]2ccc3ccccc3c2)cc1 | i | i | i | -5 | -0.83 | i | . | . | . | . | .
CCn1cc(CN2CCCC(C(=O)Nc3cccc(-c4cc5ccccc5[nH]4)c3)C2)cn1 (stereo not drawn) | i | i | i | -16 | 1 | i | . | . | . | . | .
CCCCN(CCCC)c1nc(-c2ccncc2)nc2ccccc12 | -9.4* | i | i | -32 | -0.11 | -9.1* | i | i | 34%* | 68* | i
CCOC(=O)C1CCN(C(=O)c2cc(S(=O)(=O)N3CCCCCC3)ccc2OC)CC1 | i | i | i | -1 | -2.2 | i | . | . | . | . | .
CC(=O)N1c2ccc(S(=O)(=O)N(C)CC(=O)NC3CCCC3)cc2CC1C (stereo not drawn) | i | i | i | -8 | 0.33 | i | . | . | . | . | .
Cc1n[nH]c(C)c1CNCc1c(C(=O)N2CCCCCCC2)nc2ccc(Cl)cn12 | i | i | i | -7 | 0.92 | i | . | . | . | . | .
COc1cccc(-c2nn(-c3ccccc3)cc2C(=O)Nc2nccs2)c1 | -10* | i | 6* | -11 | -0.7 | -15* | 35%* | i | i | 100* | 0.12*
CCOC(=O)C(CCCOc1cccc(CC)c1)C(=O)OCC | -10* | i | i | -5 | -0.47 | i | i | i | i | 108* | i
SMILES | KCNK3 block | KCNQ1 act | KCNQ1 block | hERG protect | Kir21 inh | KCNK9 inh | KCNK9 inh conf | Kir2-1 spec | KCNK9 uninduced | KCNK3 inh conf | KCNK3 noninduced
O=C(CCCc1ccccc1)Nc1nccs1 | i | i | i | 1 | 0.12 | i | . | . | . | . | .
CCOC(=O)C1=CC[C@H]2c3c(c4ccccc4n3C)C[C@H]1N2C | i | . | . | . | . | . | . | . | . | . | .
CC(C)N(C(=O)[C@H]1C[C@H](CC(=O)NCC23CC4CC(CC(C4)C2)C3)C(=O)N2CCc3c([nH]c4ccc(Cl)cc34)[C@]12C)C(C)C | i | . | . | . | . | . | . | . | . | . | .
COc1ccc(NC(=O)CSc2nnnn2C2CCCCC2)cc1 | i | i | i | -10 | 1 | i | . | . | . | . | .
COc1ccc(N2CCN(c3ccc(C(=O)O)cc3[N+](=O)[O-])CC2)cc1 | i | i | i | -10 | 0.56 | i | . | . | . | . | .
Cc1ccc(C)c(N2CCN(CCCc3ccccc3)CC2)c1 | i | i | i | -3 | -0.18 | i | i | i | i | . | .
